# From ChEMBL document CHEMBL3272327, “Hypocholesterolemic activity of 1,3-bis(substituted phenoxy)-2-propanones” (J Med Chem, 1976)
# Key:
# Rattus norvegicus [1] = experiment: Effect on heart weight in rat at 1 mg/kg/day administered for 16 days measured 24 hrs after last drug dosage relative to total body weight (reference value: 0.37 +/- 0.04%); format: ADME, organism-based; details: in vivo
# Rattus norvegicus [2] = experiment: Hypocholesterolemic activity in rat assessed as [14C]palmitic acid level in vas deferens at 10 mg/kg/day administered for 1 week measured after 22 hrs on day 7 by scintillation counting analysis (reference value: 0.23 +/- 0.05%); format: functional
# Procedure, shortened: (§1)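 Male Sprague-Dawley rats on lab chow dosed orally once daily for 1 week at 10 mg/kg/day, suspended in 1% CMC, or given vehicle alone. On day 7, 5 μCi [1-14C]palmitic acid given orally. Killed after 22 hr; organs made into 10% water homogenates. Aliquots of 0.1 cc of homogenate, urine, blood or feces were digested and scintillation counted. Output is % of dose per tissue, N = 6.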
# Rattus norvegicus [3] = experiment: Hypocholesterolemic activity in rat assessed as [14C]palmitic acid level in stomach at 10 mg/kg/day administered for 1 week measured after 22 hrs on day 7 by scintillation counting analysis (reference value: 0.65 +/- 0.46%); format: functional; procedure, shortened: as §1
# Rattus norvegicus [4] = experiment: Hypocholesterolemic activity in Sprague-Dawley rat assessed as serum cholesterol level at 10 mg/kg/day, po administered via intubation measured on day 4 by Liebermann-Burchard reaction (reference value: 100%); format: functional
# Rattus norvegicus [5] = experiment: Hypocholesterolemic activity in Sprague-Dawley rat assessed as serum cholesterol level at 50 mg/kg/day, po administered via intubation measured on day 10 by Liebermann-Burchard reaction (reference value: 100 +/- 7%); format: functional
# Rattus norvegicus [6] = experiment: Effect on glycogen content in rat liver at 10 mg/kg/day administered for 16 days (reference value: 100 +/- 24%); format: ADME, organism-based; details: in vivo, 384 h
# Rattus norvegicus [7] = experiment: Effect on DNA content in rat liver at 10 mg/kg/day administered for 16 days (reference value: 100 +/- 25%); format: ADME, organism-based; details: in vivo, 384 h
# Rattus norvegicus [8] = experiment: Hypocholesterolemic activity in Sprague-Dawley rat assessed as serum cholesterol level at 50 mg/kg/day, po administered via intubation measured on day 16 by Liebermann-Burchard reaction (reference value: 100 +/- 8%); format: functional
# Rattus norvegicus [9] = experiment: Effect on food intake in rat at 50 mg/kg/day measured during second week (reference value: 23.4 +/- 1.8 gms); format: ADME, organism-based; details: in vivo
# Procedure, shortened: (§2)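 Male rats dosed orally at 1, 5, 10 or 50 mg/kg/day in 1% CMC. Average food intake in grams per rat per week measured over a 2-week period, first and second weeks reported separately. N = 8, Student's t test against the 1% CMC control.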
# Rattus norvegicus [10] = experiment: Effect on vesicular gland weight in rat at 1 mg/kg/day administered for 16 days measured 24 hrs after last drug dosage relative to total body weight (reference value: 0.10 +/- 0.04%); format: ADME, organism-based; details: in vivo
# Rattus norvegicus [11] = experiment: Hypocholesterolemic activity in rat assessed as [14C]palmitic acid level in testes at 10 mg/kg/day administered for 1 week measured after 22 hrs on day 7 by scintillation counting analysis (reference value: 0.22 +/- 0.10%); format: functional, Testis; procedure, shortened: as §1
# Rattus norvegicus [12] = experiment: Decrease in lipase level in rat liver at 10 mg/kg/day administered for 16 days (reference value: 100 +/- 39%); format: functional; set-up: scale not given: the % may be the effect or the level left
# Rattus norvegicus [13] = experiment: Effect on vas deferens and epididymis weight in rat at 1 mg/kg/day administered for 16 days measured 24 hrs after last drug dosage relative to total body weight (reference value: 0.22 +/- 0.04%); format: ADME, organism-based; details: in vivo
# Rattus norvegicus [14] = experiment: Effect on liver weight in rat at 10 mg/kg/day administered for 16 days measured 24 hrs after last drug dosage relative to total body weight (reference value: 4.22 to 4.54%); format: ADME, organism-based; details: in vivo
# Rattus norvegicus [15] = experiment: Effect on testes weight in rat at 5 mg/kg/day administered for 16 days measured 24 hrs after last drug dosage relative to total body weight (reference value: 1.08 +/- 0.08%); format: ADME, organism-based, Testis; details: in vivo
# Rattus norvegicus [16] = experiment: Hypocholesterolemic activity in [14C]palmitic acid-treated rat assessed as decrease in 14C fatty acid incorporation into phospholipid fraction in liver at 10 mg/kg/day administered for 1 week by scintillation counting analysis; format: functional; set-up: scale not given: the % may be the effect or the level left
# Rattus norvegicus [17] = experiment: Effect on body weight in rat at 5 mg/kg/day administered for 16 days measured on day 16 (reference value: 233 +/- 16 gms); format: ADME, organism-based; details: in vivo, 384 h
# Procedure, shortened: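 Male Sprague-Dawley rats with chow and water ad libitum. Compound suspended in 1% CMC-water and given orally by intubation needle at 11:00 a.m., 1, 5, 10 or 50 mg/kg/day, for 16 days. Body weight (g) recorded on days 0, 7 and 16. N = 8.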
# Rattus norvegicus [18] = experiment: Uterotrophic activity in ovariectomized Sprague-Dawley rat assessed as uterine weight administered for 3 days (reference value: 100 +/- 27%); format: organism-based, Uterus; details: in vivo, 72 h
# Rattus norvegicus [19] = experiment: Hypocholesterolemic activity in Sprague-Dawley rat assessed as serum cholesterol level at 1 mg/kg/day, po administered via intubation measured on day 16 by Liebermann-Burchard reaction (reference value: 100 +/- 8%); format: functional
# Rattus norvegicus [20] = experiment: Effect on liver weight in rat at 1 mg/kg/day administered for 16 days measured 24 hrs after last drug dosage relative to total body weight (reference value: 4.22 +/- 0.29%); format: ADME, organism-based; details: in vivo
# Rattus norvegicus [21] = experiment: Hypocholesterolemic activity in rat assessed as [14C]cholesterol level in kidney at 10 mg/kg/day administered for 1 week measured after 22 hrs on day 7 by scintillation counting analysis (reference value: 0.69 +/- 0.27%); format: functional
# Procedure, shortened: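 Male rats were dosed orally for 1 week (10 mg/kg/day) or with 1% CMC. On day 7 they received 5 μCi [4-14C]cholesterol orally and were killed after 22 hr. Organs were homogenized (10% in water); 0.1-cc aliquots of homogenate, urine, blood or feces were digested with Protosol. Samples were counted in toluene/Triton X-100 (2:1) scintillant with 0.4% PPO and 0.01% POPOP. Results are % of dose per tissue, N = 6.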
# Rattus norvegicus [22] = experiment: Effect on food intake in rat at 5 mg/kg/day measured during second week (reference value: 23.4 +/- 1.8 gms); format: ADME, organism-based; details: in vivo; procedure, shortened: as §2
# [23] = Toxicity in ip dosed CF1 mouse assessed as animal death; format: organism-based; details: in vivo
# Procedure, shortened: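 Male CF1 mice given active propanones ip over 10 mg to 6 g/kg where solubility allowed; deaths recorded to estimate LD50.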
# Rattus norvegicus [24] = experiment: Effect on heart weight in rat at 5 mg/kg/day administered for 16 days measured 24 hrs after last drug dosage relative to total body weight (reference value: 0.37 +/- 0.04%); format: ADME, organism-based; details: in vivo
# Rattus norvegicus [25] = experiment: Effect on heart weight in rat at 10 mg/kg/day administered for 16 days measured 24 hrs after last drug dosage relative to total body weight (reference value: 0.37 to 0.43%); format: ADME, organism-based; details: in vivo
# Rattus norvegicus [26] = experiment: Effect on vas deferens and epididymis weight in rat at 50 mg/kg/day administered for 16 days measured 24 hrs after last drug dosage relative to total body weight (reference value: 0.22 +/- 0.04%); format: ADME, organism-based; details: in vivo
# Rattus norvegicus [27] = experiment: Effect on vesicular gland weight in rat at 50 mg/kg/day administered for 16 days measured 24 hrs after last drug dosage relative to total body weight (reference value: 0.10 +/- 0.04%); format: ADME, organism-based; details: in vivo
# Rattus norvegicus [28] = experiment: Effect on testes weight in rat at 10 mg/kg/day administered for 16 days measured 24 hrs after last drug dosage relative to total body weight (reference value: 1.08 to 1.10%); format: ADME, organism-based, Testis; details: in vivo
# Rattus norvegicus [29] = experiment: Effect on food intake in rat at 1 mg/kg/day measured during second week (reference value: 23.4 +/- 1.8 gms); format: ADME, organism-based; details: in vivo; procedure, shortened: as §2
smiles,measurement,setting,value
Cc1ccc(OCC(=O)COc2ccc(C)cc2)cc1,Activity,Rattus norvegicus [1],0.38%
same,Activity,Rattus norvegicus [2],0.5%
same,Activity,Rattus norvegicus [3],0.48%
same,Activity,Rattus norvegicus [4],77%
same,Activity,Rattus norvegicus [5],46%
same,Activity,Rattus norvegicus [6],118%
same,Activity,Rattus norvegicus [7],81%
same,Activity,Rattus norvegicus [8],44%
same,Activity,Rattus norvegicus [9],28.2 g
same,Activity,Rattus norvegicus [10],0.19%
same,Activity,Rattus norvegicus [11],0.25%
same,Activity,Rattus norvegicus [12],68%
same,Activity,Rattus norvegicus [13],0.23%
same,Activity,Rattus norvegicus [14],4.65%
same,Activity,Rattus norvegicus [15],1.03%
same,Activity,Rattus norvegicus [16],16%
same,Activity,Rattus norvegicus [17],241 g
same,Activity,Rattus norvegicus [18],82%
same,Activity,Rattus norvegicus [19],46%
same,Activity,Rattus norvegicus [20],4%
same,Activity,Rattus norvegicus [21],1.29%
same,Activity,Rattus norvegicus [22],28.8 g
same,LD50,[23],1500 mg/kg
same,Activity,Rattus norvegicus [24],0.43%
same,Activity,Rattus norvegicus [25],0.38%
same,Activity,Rattus norvegicus [26],0.25%
same,Activity,Rattus norvegicus [27],0.15%
same,Activity,Rattus norvegicus [28],1.13%
same,Activity,Rattus norvegicus [29],29.2 g
